# Assay results published in publication PMC9099131 (Clinical and Translational Science, 2022).
# Assays:
# [1] = ref data on file, cited from earlier work
# [2] = Single-dose plasma pharmacokinetics of trazpiroben alone and with esomeprazole; assay type: in vivo, human (healthy adults); conditions: for AUC∞, Geometric LSM / Cmax, Geometric LSM: ANOVA
# In short: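 Healthy adults dosed orally with 25 mg on day 1; after a 4-day washout, the proton pump inhibitor was given at 40 mg once daily on days 8–12, with 25 mg co-dosed 1 h after it on day 11 following a ≥10 h fast. Plasma was sampled predose to 48 h and assayed by validated LC-MS/MS (0.05–50.00 ng/ml), with BLQ values set to zero. Noncompartmental parameters were derived, and ln AUC∞/Cmax were analysed by ANOVA (treatment fixed, participant random).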
# [3] = trazpiroben 25 mg alone, N = 12
# [4] = trazpiroben 25 mg and esomeprazole 40 mg, N = 12
# [5] = plasma, single oral dose trazpiroben 25 mg alone, N = 12
# [6] = single dose alone or in the presence of esomeprazole
# [7] = single oral dose trazpiroben 25 mg alone, N = 12
# [8] = single oral dose trazpiroben 25 mg with esomeprazole 40 mg once daily, N = 12
# [9] = trazpiroben 25 mg with esomeprazole 40 mg vs alone
# [10] = single oral dose of trazpiroben 25 mg alone on day 1
smiles,measurement,setting,value
O=C(O)c1cccc(CN2CN(C3CCCCC3)C3(CCN(CCCC(=O)c4ccccc4)CC3)C2=O)c1 [Trazpiroben],mean solubility,[1]; pH 1.15,1210 µg/mL
same,solubility,[1]; pH 6.97,50 µg/mL
same,"AUC∞, Geometric LSM",[2]; [3],44.03 ng·h/mL
same,"Cmax, Geometric LSM",[2]; [3],19.76 ng/mL
same,"AUC∞, Geometric LSM",[2]; [4],38.85 ng·h/mL
same,"Cmax, Geometric LSM",[2]; [4],17.24 ng/mL
same,"AUC∞, Geo. mean (CV%)",[2]; [5],44.03 (27.50) ng h/ml
same,"Cmax, Geo. mean (CV%)",[2]; [5],19.76 (36.50) ng/ml
same,"Tmax, Median (min, max)",[2]; [5],"1.00 (0.50, 1.53) h"
same,"t1/2, Mean (±SD)",[2]; [5],6.21 ± 3.96 h
same,approximate half-life of biphasic decline,[2]; [6],6 to 7 h
same,time postdose at which mean plasma concentration peaked,[2]; [6],around 1 h
same,"CL/F, Geo. mean (CV%)",[2]; [7],567.90 (27.50) L/h
same,"Vz/F, Geo. mean (CV%)",[2]; [7],4137.00 (77.80) L
same,"CL/F, Geo. mean (CV%)",[2]; [8],643.50 (31.10) L/h
same,"Vz/F, Geo. mean (CV%)",[2]; [8],4716.00 (102.00) L
same,GMR for plasma AUC∞ lower following co-administration versus trazpiroben alone,[2]; [9],11.8%
same,GMR for plasma Cmax lower following co-administration versus trazpiroben alone,[2]; [9],12.8%
same,vital sign and ECG parameters,following both treatments,no clinically meaningful changes
same,tolerability,"healthy adults, administration alone and alongside esomeprazole",well‐tolerated
same,CNS or cardiovascular safety concerns,single agent or co-administered with esomeprazole,no CNS or cardiovascular safety concerns were observed
same,Number of participants with treatment‐emergent AEs,[10],2 (17) n (%)
same,Participants reporting AEs: Folliculitis,[10],0 (0) n (%)
same,Participants reporting AEs: General disorders and administration site conditions,[10],0 (0) n (%)
same,Participants reporting AEs: Headache,[10],1 (8) n (%)
same,Participants reporting AEs: Infections and infestations,[10],0 (0) n (%)
same,Participants reporting AEs: Influenza‐like illness,[10],0 (0) n (%)
same,Participants reporting AEs: Menstruation delayed,[10],0 (0) n (%)
same,Participants reporting AEs: Nervous system disorders,[10],1 (8) n (%)
same,Participants reporting AEs: Oropharyngeal pain,[10],0 (0) n (%)
same,Participants reporting AEs: Reproductive system and breast disorders,[10],0 (0) n (%)
same,"Participants reporting AEs: Respiratory, thoracic, and mediastinal disorders",[10],1 (8) n (%)
same,Participants reporting AEs: Throat irritation,[10],1 (8) n (%)
same,Participants reporting AEs: Vessel puncture site pain,[10],0 (0) n (%)
same,Participants reporting AEs: Vessel puncture site reaction,[10],0 (0) n (%)
same,"deaths, serious AEs, discontinuations due to AEs","whole study, 12 participants","No deaths, serious AEs, or discontinuations due to AEs were reported"
